Test results as given in ChEMBL document CHEMBL1151197, “Molecular-targeted antitumor agents: the Saururus cernuus dineolignans manassantin B and 4-O-demethylmanassantin B are potent inhibitors of hypoxia-activated HIF-1” (J Nat Prod, 2004).
Activity calls are given as the source filed them. No cut-off for these calls is given here.

Key:
Assay type in all cases: cell-based
[1] = biological target: T1, Hypoxia inducible factors; HIF-1-alpha, HIF-2-alpha (Homo sapiens, UniProt Q16665+Q99814); experiment: Inhibition of hypoxia-induced HIF1 activation in human T47D cells after 16 hrs by pTK-HRE3-luciferase reporter gene assay
Summary of the method: (§1)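 Reporter: T47D cells electroporated with pTK-HRE3-luc (140 V, 70 ms, 1 pulse), plated 4.5 × 10^4 cells/well, after 24 h pretreated with serial dilutions for 30 min at 37 °C, then hypoxia (1% O2/5% CO2/94% N2) for 16 h at 37 °C. Luciferase read from lysates; triplicate wells, means ± SD. pGL3-Control cells run as counter-screen.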

[2] = biological target: T1, Hypoxia inducible factors; HIF-1-alpha, HIF-2-alpha; experiment: Inhibition of 1,10-phenathroline-induced HIF1 activation in human T47D cells after 16 hrs at >=30 nM by pTK-HRE3-luciferase reporter gene assay; design: scale not given: the % may be the effect or the level left
Summary of the method: (§2)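 T47D cells electroporated with pTK-HRE3-luc (140 V, 70 ms, 1 pulse), plated 4.5 × 10^4 cells/well, after 24 h given a dilution series for 30 min at 37 °C, then 10 µM 1,10-phenanthroline for 16 h at 37 °C. Luciferase read from cell lysates; quadruplicate wells. Specificity counter-screen used pGL3-Control-transfected cells.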

[3] = biological target: Hypoxia-inducible factor 1-alpha (Homo sapiens) (UniProt Q16665); experiment: Inhibition of 1,10-phenathroline-induced nuclear HIF1 alpha level in human T47D cells at 10 to 100 nM preincubated for 30 mins before addition of 1,10-phenathroline measured after 4 hrs by Western blotting
Hypoxia-inducible factor 1-alpha (Homo sapiens), sequence (Q16665 whole entry, looked up): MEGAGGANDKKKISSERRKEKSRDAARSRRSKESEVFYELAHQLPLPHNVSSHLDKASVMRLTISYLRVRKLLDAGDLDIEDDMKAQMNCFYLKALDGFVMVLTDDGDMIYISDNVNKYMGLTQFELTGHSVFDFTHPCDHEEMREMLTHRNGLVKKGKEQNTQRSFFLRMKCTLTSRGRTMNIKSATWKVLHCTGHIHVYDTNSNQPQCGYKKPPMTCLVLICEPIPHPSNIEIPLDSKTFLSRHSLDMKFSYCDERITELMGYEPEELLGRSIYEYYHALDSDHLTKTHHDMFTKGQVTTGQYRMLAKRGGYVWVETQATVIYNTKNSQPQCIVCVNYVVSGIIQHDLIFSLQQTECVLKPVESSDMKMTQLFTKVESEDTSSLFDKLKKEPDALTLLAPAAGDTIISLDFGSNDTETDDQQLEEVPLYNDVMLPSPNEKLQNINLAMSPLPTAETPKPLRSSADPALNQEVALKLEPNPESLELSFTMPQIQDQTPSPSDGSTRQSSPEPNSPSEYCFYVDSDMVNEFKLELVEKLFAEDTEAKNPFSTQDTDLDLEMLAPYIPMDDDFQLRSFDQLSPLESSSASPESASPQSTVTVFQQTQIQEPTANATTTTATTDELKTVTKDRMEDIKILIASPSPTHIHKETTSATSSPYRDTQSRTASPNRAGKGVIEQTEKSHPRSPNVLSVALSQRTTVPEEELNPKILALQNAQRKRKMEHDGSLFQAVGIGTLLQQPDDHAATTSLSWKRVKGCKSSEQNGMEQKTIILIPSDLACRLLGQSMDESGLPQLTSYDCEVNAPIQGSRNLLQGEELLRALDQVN
Summary of the method: (§3)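 Seeded at 1.7 × 10^5 cells/cm2 overnight, T47D cells got 10 or 100 nM for 30 min, then 4 h of hypoxia or 10 µM 1,10-phenanthroline at 37 °C. Nuclear extracts prepared by NP-40 lysis and 500 mM KCl extraction, separated on 7% SDS-PAGE. Blots probed with anti-HIF-1α (1:500), stripped, reprobed for HIF-1β (1:1500); ABC/ECL detection, Ponceau-S loading check.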

T47D [4] = experiment: Inhibition of hypoxia-induced VEGF production in human T47D cells after 16 hrs by ELISA
Summary of the method: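 T47D cells at 3 × 10^4 cells/well, 30 min compound pretreatment, then 16 h hypoxia (1% O2). Secreted VEGF measured in conditioned medium by sandwich ELISA (OD450, 540 nm correction) against a standard curve. Values normalized to viable cell number from Neutral Red uptake (OD540 minus 630 nm, cell-number standard curve). Quadruplicate; mean ± SEM; ANOVA with Fisher's PLSD.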

[5] = biological target: Hypoxia-inducible factor 1-alpha (Homo sapiens) (UniProt Q16665); experiment: Inhibition of hypoxia-induced nuclear HIF1 alpha level in human T47D cells at 10 to 100 nM preincubated for 30 mins before addition of hypoxia measured after 4 hrs by Western blotting; summary of the method: as §3
T47D [6] = experiment: Inhibition of hypoxia-induced nuclear HIF1 beta level in human T47D cells at 10 to 100 nM preincubated for 30 mins before addition of hypoxia measured after 4 hrs by Western blotting; summary of the method: as §3
[7] = biological target: T1, Hypoxia inducible factors; HIF-1-alpha, HIF-2-alpha; experiment: Inhibition of 1,10-phenathroline-induced HIF1 activation in human T47D cells after 16 hrs at >=10 nM by pTK-HRE3-luciferase reporter gene assay; design: scale not given: the % may be the effect or the level left; summary of the method: as §2
[8] = biological target: T1, Hypoxia inducible factors; HIF-1-alpha, HIF-2-alpha; experiment: Inhibition of hypoxia-induced HIF1 activation in human T47D cells at 10 nM after 16 hrs by pTK-HRE3-luciferase reporter gene assay; summary of the method: as §1
T47D [9] = experiment: Inhibition of 1,10-phenathroline-induced nuclear HIF1 beta level in human T47D cells at 10 to 100 nM preincubated for 30 mins before addition of 1,10-phenathroline measured after 4 hrs by Western blotting; summary of the method: as §3
[10] = biological target: T1, Hypoxia inducible factors; HIF-1-alpha, HIF-2-alpha; experiment: Inhibition of hypoxia-induced HIF1 activation in human T47D cells at 100 nM after 16 hrs by pTK-HRE3-luciferase reporter gene assay; summary of the method: as §1

Q: For `COc1ccc([C@@H](O)[C@@H](C)Oc2ccc([C@H]3O[C@H](c4ccc(O[C@H](C)[C@H](O)c5ccc6c(c5)OCO6)c(OC)c4)[C@H](C)[C@H]3C)cc2OC)cc1OC` (relative stereo) [MANASSANTIN B], which IC50 [1] is on record?
A: The IC50 was 3 nM.

Q: And the Activity [2]?
A: Its Activity is under 50%.

Q: What about the Activity [3] of the same compound?
A: The Activity was “inactive”.

Q: And the Activity (T47D [4])?
A: Its Activity is “Active”.

Q: And the Activity [5]?
A: The Activity was “Active”.

Q: And the Activity (T47D [6])?
A: Its Activity is “inactive”.

Q: And the Activity [7]?
A: Its Activity is under 50%.

Q: And the Activity [8]?
A: The Activity was “Active”.

Q: What about the Activity (T47D [9]) of the same compound?
A: Its Activity is “inactive”.

Q: How did the IC50 [1] turn out when `COc1cc([C@@H](O)[C@@H](C)Oc2ccc([C@H]3O[C@H](c4ccc(O[C@H](C)[C@H](O)c5ccc6c(c5)OCO6)c(OC)c4)[C@H](C)[C@H]3C)cc2OC)ccc1O` (mixture of isomers) [4-O-DEMETHYLMANASSANTIN B] was run?
A: The IC50 was 30 nM.

Q: And the Activity [2]?
A: Its Activity is under 50%.

Q: And the Activity [10]?
A: The Activity was “Active”.

Q: And the Activity (T47D [4])?
A: Its Activity is “Active”.

Q: And the Activity [7]?
A: Its Activity is under 50%.
